HSF1 inh: HSF1 inhibition; NIH3T3-HGL HSE-luciferase, MG132-induced, luminescence 8 h; hits give low values; activity change, negative = inhibition, % at 7.5 µM (by protocol); AID 2098; hit rate 0.77% among 300,000;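 active means more than half of replicate wells show activity change below -50%, luminescence cut by over half; inconclusive means some wells, but at most half, below -50%; inactive means no replicate well below -50%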;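 further: luciferase reports HSF-1 transcriptional activity via heat shock element; 0% = median of DMSO wells and -100% = zero luminescence signal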
ALR H2O2 inh: inhibitors of human sulfhydryl oxidase ALR; AID 485317; P55789; hit rate 3.8% among 290,000; inhibition, % (concentration not given with the values); purified ALR, DTT oxidation, H2O2 HRP-luminol luminescence;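 active means mean replicate inhibition above about 79%, with every replicate also reaching it, limit read from the data; inconclusive means only one of the two criteria met; inactive means mean below limit and not every replicate reaching it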
Target sequence (P55789 whole entry, looked up): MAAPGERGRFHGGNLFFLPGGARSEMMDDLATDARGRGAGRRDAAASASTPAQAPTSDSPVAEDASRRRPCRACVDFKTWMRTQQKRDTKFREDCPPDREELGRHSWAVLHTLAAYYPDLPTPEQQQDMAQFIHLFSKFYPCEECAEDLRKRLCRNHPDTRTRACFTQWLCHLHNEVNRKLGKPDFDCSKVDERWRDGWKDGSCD
PHOSPHO1 inh: PHOSPHO1 (human) inhibition | hit rate 1.1% among 290,000 | Q8TCT1 | inhibition, % at 13.3 µM | recombinant PHOSPHO1, absorbance phosphatase assay; in the data active means inhibition above about 60%
Target sequence (Q8TCT1 whole entry, looked up): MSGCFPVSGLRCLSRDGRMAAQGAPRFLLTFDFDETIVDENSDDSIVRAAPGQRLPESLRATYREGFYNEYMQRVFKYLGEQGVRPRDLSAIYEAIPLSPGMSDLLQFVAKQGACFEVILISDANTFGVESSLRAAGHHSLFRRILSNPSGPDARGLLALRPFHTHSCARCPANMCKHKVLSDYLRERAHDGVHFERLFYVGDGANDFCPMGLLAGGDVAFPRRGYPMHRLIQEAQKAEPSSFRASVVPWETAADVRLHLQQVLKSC
AI-2 QS modul: modulators of Vibrio harveyi AI-2 quorum sensing system; Vibrio harveyi JMH597 AI-2 luminescence/OD600 ratio, 9 h; hits give low values; strain lacks LuxN and CqsS sensors; 0 = neutral-control median; activity change, % at 7.5 µM; hit rate 0.4% among 300,000; in the data active means activity change below about -75%, passing the limit was not always enough; inconclusive means no clear call, values can overlap the other calls;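 further: luminescence divided by OD600 gain over 9 h not by final OD600 alone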
HSF-1 act: increases HSF-1 driven luciferase reporter signal; NIH3T3-HGL HSF-1 luciferase reporter, MG132, 8 h; 100% = twice DMSO control signal; activation, % at 9 µM; AID 504408; hit rate 1.7% among 300,000;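 active means mean replicate activation of at least 50% with a set share of replicates each reaching 50%; inconclusive means only one of those two conditions met; inactive means mean below 50% and too few replicates reaching it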;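 further: 0% = median of the neutral control wells and 100% = twice that signal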
core dimer inh: HCV core protein dimerization inhibition | inhibition, % at 5 µM | hit rate 0.33% among 300,000 | TR-FRET GST/Flag-core106 dimerization, 1536-well | AID 1899;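 active means inhibition above the mean of all tested compounds plus 3 SD, set per screening campaign, cut at about 45% in these data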
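Assay system: Tagged HCV core106 pair (GST and Flag) | Buffer or medium: KF-containing HEPES buffer, pH 7.45, DTT, CHAPS, BSA | Also added: Eu donor and XL665 acceptor anti-tag antibodies | Dosing: One concentration, 5 µM, in 0.5% DMSO | Timing: 4 h at 22.5 °C | Technique: TR-FRET 671 and 617 nm emission | Repeats: Singlicate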
JMH597 growth rt: retest Vibrio harveyi JMH597 growth inhibition; shares compounds with AI-2 QS modul; OD600 absorbance, 9 h; lacks LuxN and CqsS sensors; growth inhibition, % at 7.5 µM; hit rate 1% among 750; AID 2726;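 active means every replicate shows growth inhibition above 50%; inconclusive means at least half, but not all, replicates pass that cutoff; inactive means fewer than half of replicates pass it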
BB721 const-QS lum: retest counter-screen: lowers luminescence of constitutive-QS Vibrio harveyi BB721; inhibition, % at 7.5 µM; hit rate 95% among 750; shares compounds with AI-2 QS modul; 9 h;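 active means inhibition above about 80% in every replicate, not just on average, limit read from the data; inconclusive means at least half of replicates past the limit, but not all; inactive means fewer than half of replicates past the limit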
BB721 growth: retest: inhibitors of Vibrio harveyi BB721 growth; shares compounds with AI-2 QS modul; OD600 absorbance, 9 h; growth inhibition, % at 7.5 µM; hit rate 3% among 750; AID 2728;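 active means every replicate shows growth inhibition above 50%; inconclusive means at least half but not all replicates above 50% inhibition; inactive means under half of replicates above 50% inhibition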
AI-2 QS JMH597: Vibrio harveyi AI-2 signaling luminescence modulation – JMH597 strain, confirmation | hit rate 97% among 750 | Vibrio harveyi JMH597 AI-2 quorum sensing luminescence, 9 h; luxN and CqsS knockout, AI-2 only | shares compounds with AI-2 QS modul | inhibition, % at 7.5 µM | AID 2736;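 active means every replicate shows more than 75% inhibition of signal versus neutral control wells; inconclusive means half to three quarters of replicates exceed 75% inhibition; inactive means fewer than half of replicates exceed 75% inhibition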
Active calls of the source: *; ? = inconclusive; nt = not tested or not shown. The list is not random: actives were taken first. Their share in the collection is about 6.8%.

SMILES	HSF1 inh	ALR H2O2 inh	PHOSPHO1 inh	AI-2 QS modul	HSF-1 act	core dimer inh	JMH597 growth rt	BB721 const-QS lum	BB721 growth	AI-2 QS JMH597
O=C1NC(c2ccncc2)Nc2ccccc21 (configuration not stated)	1.2	-11.7	1.8	31.0	-18.6	-9.8	nt	nt	nt	nt
O=C(NC1CCCCC1)C1CCCN(S(=O)(=O)c2cnc[nH]2)C1 (configuration not stated)	2.4	-17.8	-11.3	15.5	3.8	-0.9	nt	nt	nt	nt
CCc1ccc(S(=O)(=O)Nc2ccc(Br)cn2)cc1	-0.1	-2.9	-2.6	?	4.6	2.8	21.6	-10.5	1.0	94.8*
CCOc1ccc(NC(=O)CCc2ccc(C)o2)cc1	-1.6	5.1	38.2	5.5	5.1	-3.5	nt	nt	nt	nt
Cc1sc2ncnc(NCC(O)c3ccc([N+](=O)[O-])cc3)c2c1C (configuration not stated)	8.3	-12.6	10.8	0.4	29.6	15.4	nt	nt	nt	nt
O=C(COc1nncc2ccccc12)Nc1ccc(F)c(F)c1	nt	-0.5	32.2	-96.4*	nt	-0.1	-22.9	99.2*	-18.4	99.4*
COc1cc(NC(=O)c2cccs2)c(OC)cc1NC(=O)CCC(=O)Nc1ccc(C)cc1	-1.3	nt	44.9	7.6	-0.2	0.6	nt	nt	nt	nt
Cc1cc(NC(=O)Cn2c(C)nc3ccccc3c2=O)ccc1Br	0.4	nt	-9.3	-86.6*	-7.4	6.9	5.4	98.8*	-17.9	99.1*
CCc1ccc(CCC(=O)Nc2ccc(C(C)=O)cc2)o1	-4.4	27.0	-13.6	-94.0*	4.8	-4.4	7.7	98.4*	-14.8	99.2*
CCOC(=O)c1c(NC(=O)CSc2nc3ccc(C)cc3[nH]2)sc2c1CC(C)(C)NC2(C)C	11.5	-3.1	nt	5.1	16.3	-10.9	nt	nt	nt	nt
CC(C)n1c(O)c(N=NC(=O)c2ccccc2NS(=O)(=O)c2cccs2)c2ccccc21	6.6	-5.2	-11.1	30.7	17.6	20.3	nt	nt	nt	nt
Nc1cc(Nc2ccc(Br)cc2)nc(N)n1	-5.5	45.5	20.3	-96.3*	-9.0	-4.1	12.9	99.0*	22.6	99.2*
CN(c1ccc(C(=O)Nc2cccnc2)cc1)S(=O)(=O)c1ccccc1	4.6	1.0	-35.7	nt	43.4	3.6	nt	nt	nt	nt
C=Cn1c(C(=O)O)ccc1-c1ccc(CC)cc1	4.5	6.0	28.5	-86.7*	15.0	-0.9	26.0	16.0	10.2	99.8*
C(=C\c1ccccc1)/CSc1nnc(-c2cccnc2)o1	12.5	11.0	15.4	-89.4*	13.7	0.7	18.7	95.3*	-0.9	97.5*
c1cncc(-c2nnc(SCc3cccc4ccccc34)o2)c1	2.6	nt	-13.2	-95.6*	-3.8	3.8	4.8	98.6*	0.5	99.1*
CCOC(=O)CNc1c(-c2ccccc2)nc2ccc(Cl)cn12	7.1	54.6	23.4	14.3	23.8	-5.8	nt	nt	nt	nt
Fc1ccc(CSc2nnc(-c3cccnc3)o2)cc1	3.1	nt	1.2	-93.2*	15.0	8.7	19.2	98.2*	4.6	98.5*
CC(C)c1ccc(S(=O)(=O)N2CCN(C(=S)NCc3ccco3)CC2)cc1	19.2	nt	52.0	-96.3*	26.4	11.5	32.1	99.8*	-39.5	99.9*
COC(=O)c1ccc(COc2ccc(/C=N/Nc3nc(C)cc(=O)[nH]3)cc2)cc1	14.1	7.6	-7.6	35.9	7.5	-2.5	nt	nt	nt	nt
COc1ccc(C2=Nc3cccc4cccc(c34)N2)cc1	-1.2	-8.4	14.7	25.4	-6.9	-1.2	nt	nt	nt	nt
c1ccc(CSc2nnc(-c3cccnc3)o2)cc1	10.2	-1.8	-47.7	-94.9*	25.0	0.9	-11.5	98.8*	-23.7	99.3*
O=C(COc1ccc(Br)cc1)Nc1ccc(S(=O)(=O)Nc2ccccn2)cc1	0.4	nt	45.4	-86.7*	4.1	-7.1	11.6	94.3*	-21.4	98.3*
COc1ccc(CNC(=O)C2CCCN2C)cc1OC (configuration not stated)	6.0	-10.7	5.0	8.3	4.5	1.6	nt	nt	nt	nt
CCCc1nnc(NC(=O)Cn2cnc3ccccc3c2=O)s1	0.7	-5.1	7.7	-85.7*	19.4	-5.8	14.5	95.5*	14.6	96.5*
SMILES	HSF1 inh	ALR H2O2 inh	PHOSPHO1 inh	AI-2 QS modul	HSF-1 act	core dimer inh	JMH597 growth rt	BB721 const-QS lum	BB721 growth	AI-2 QS JMH597
CN(Cc1ccccc1)C(=O)c1[nH]cnc1C(=O)Nc1ccon1	nt	-4.2	nt	nt	nt	nt	nt	nt	nt	nt
Cc1ccc(CNC(=O)/C=C/c2ccc(Br)o2)cc1	19.2	3.0	-2.0	-93.9*	35.0	14.7	23.0	98.7*	?	98.9*
Brc1ccc(CSc2nnc(-c3cccnc3)o2)cc1	-7.1	-6.5	47.7	-94.2*	-29.0	-3.2	0.5	98.4*	0.0	98.9*
Clc1ccc(CSc2nnc(-c3cccnc3)o2)cc1	5.8	-4.1	3.4	-92.9*	12.6	4.0	27.3	98.0*	22.4	98.6*
Cc1cccc(C(=O)NCCC(=O)Nc2ccc(C#N)cc2)c1	-5.5	0.0	27.9	22.8	-0.3	4.4	nt	nt	nt	nt
COc1ccccc1CCC(=O)Nc1ccc(S(=O)(=O)Nc2cc(C)nc(C)n2)cc1	0.6	54.5	nt	32.7	2.5	2.2	nt	nt	nt	nt
CN(C)S(=O)(=O)c1ccc(NC(=O)COC(=O)c2ccccn2)cc1	-5.0	-12.7	7.8	-86.9*	6.9	-0.6	-10.1	96.5*	5.1	97.4*
O=C(NNc1nc(-c2ccc(Br)cc2)cs1)c1ccco1	1.1	-9.9	8.1	-84.7*	11.5	2.4	62.8*	94.9*	68.8*	96.7*
CN(CC(=O)Nc1ccc(Cl)c(C(F)(F)F)c1)C(=O)c1cccs1	-0.6	-13.6	nt	-88.7*	1.9	-9.7	24.2	97.7*	24.7	98.2*
O=C(/C=C/c1ccc(Br)o1)NCc1ccccc1	22.0	4.8	-121.4	-90.4*	20.0	13.1	12.8	96.7*	19.1	97.2*
CC(C)(C)OC(=O)N1CCC(c2c(C(=O)O)cnn2-c2ccccc2)CC1	1.3	-7.3	-0.3	7.3	-13.6	-0.2	nt	nt	nt	nt
CCc1ccc(O)c(-c2cc(C(=O)Nc3cccnc3)[nH]n2)c1	-3.9	nt	51.2	-94.0*	-5.3	-0.8	-13.4	97.2*	2.5	97.3*
CCc1ccc(CCC(=O)Nc2ccc(Cl)cc2)o1	-2.3	77.7*	2.6	-89.0*	7.2	-5.0	-6.6	95.6*	-36.0	97.7*
O=C(CCCN1C(=O)/C(=C/c2ccc(F)cc2)SC1=S)NC1CCS(=O)(=O)C1 (configuration not stated)	-2.8	-10.3	-9.1	38.2	-1.8	6.8	nt	nt	nt	nt
O=C(CNS(=O)(=O)c1cccc(Br)c1)NCC1CCCCC1	-13.0	0.7	-17.9	-5.2	-19.9	-2.4	nt	nt	nt	nt
